14 compounds from ChEMBL document CHEMBL1132575 (J Med Chem, 1999) can be followed below.

In experiment [1] the target is T1, 5-hydroxytryptamine receptor 1A (Homo sapiens, UniProt P08908).
T1 sequence (P08908 whole entry): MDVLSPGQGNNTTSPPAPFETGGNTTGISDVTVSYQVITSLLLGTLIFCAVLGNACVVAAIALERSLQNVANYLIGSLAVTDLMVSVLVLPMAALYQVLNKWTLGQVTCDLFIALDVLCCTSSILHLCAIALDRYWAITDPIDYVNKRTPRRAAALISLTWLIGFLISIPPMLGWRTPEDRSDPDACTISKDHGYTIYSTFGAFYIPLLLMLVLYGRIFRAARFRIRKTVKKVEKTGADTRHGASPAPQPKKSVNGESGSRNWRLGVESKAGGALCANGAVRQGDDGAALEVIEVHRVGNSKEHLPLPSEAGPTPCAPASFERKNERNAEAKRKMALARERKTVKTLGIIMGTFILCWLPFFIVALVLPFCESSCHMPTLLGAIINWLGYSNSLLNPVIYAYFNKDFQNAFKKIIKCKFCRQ
Put plainly: In vitro receptor binding affinity for cloned human 5-hydroxytryptamine 1A receptor.

Experiment [2] deals with T2, 5-hydroxytryptamine receptor 1D (Homo sapiens, UniProt P28221). The experiment can be described thus: Ability to inhibit forskolin-stimulated adenylate cyclase in a cell line expressing human 5-hydroxytryptamine 1D receptor. The experiment is classed as functional.
T2 sequence (P28221 whole entry): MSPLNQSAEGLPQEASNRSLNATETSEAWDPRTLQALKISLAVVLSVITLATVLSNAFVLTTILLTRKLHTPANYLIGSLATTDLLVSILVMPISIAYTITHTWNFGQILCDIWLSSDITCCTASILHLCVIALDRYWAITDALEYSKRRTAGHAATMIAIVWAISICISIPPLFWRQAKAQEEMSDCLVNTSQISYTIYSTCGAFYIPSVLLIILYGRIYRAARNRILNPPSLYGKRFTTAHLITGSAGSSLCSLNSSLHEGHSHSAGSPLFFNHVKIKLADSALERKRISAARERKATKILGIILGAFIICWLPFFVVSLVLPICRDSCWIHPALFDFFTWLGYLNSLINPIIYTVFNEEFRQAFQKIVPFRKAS
Experiment [3] concerns the target 5-hydroxytryptamine receptor 1B (Homo sapiens, UniProt P28222). The experiment can be described thus: In vitro receptor binding affinity for cloned human 5-hydroxytryptamine 1B receptor.
Experiment [4] addresses T2, 5-hydroxytryptamine receptor 1D. The experiment can be described thus: In vitro receptor binding affinity for cloned human 5-hydroxytryptamine 1D receptor. The essentials: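 Radioligand binding assay in cell lines expressing the human 5-HT1D receptor; affinity reported as Ki values. Further procedural detail is referenced to earlier work.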
Experiment [5] shares this target. Put plainly: Intrinsic activity for 5-hydroxytryptamine 1D receptor. The format is functional. The essentials: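 Agonism measured as inhibition of forskolin-stimulated adenylyl cyclase in cell lines expressing the human 5-HT1D receptor.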

5-hydroxytryptamine receptor 1B, sequence (P28222 whole entry): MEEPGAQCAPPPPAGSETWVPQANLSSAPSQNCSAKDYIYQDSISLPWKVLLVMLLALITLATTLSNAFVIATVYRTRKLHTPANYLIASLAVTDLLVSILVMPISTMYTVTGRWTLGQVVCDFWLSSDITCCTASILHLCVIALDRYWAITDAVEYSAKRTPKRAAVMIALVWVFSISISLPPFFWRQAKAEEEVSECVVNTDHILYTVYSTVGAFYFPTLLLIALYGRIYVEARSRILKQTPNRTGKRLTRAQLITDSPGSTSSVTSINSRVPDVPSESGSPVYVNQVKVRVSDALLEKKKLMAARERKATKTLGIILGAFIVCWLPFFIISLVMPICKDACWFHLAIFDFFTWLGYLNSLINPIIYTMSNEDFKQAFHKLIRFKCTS

`CNCCc1c[nH]c2ccc(C(C)(C)C)cc12`: the results for the inhibition constant Ki in experiment [1], in experiment [3] and in experiment [4] were 6.1 nM, 1.9 nM and 0.45 nM, respectively. Besides, the midpoint of the response in experiment [2], the EC50, lay at 0.22 nM. The Emax (as a rule, the maximal effect, on the per cent scale that the assay sets) in experiment [5] was determined as 100%.
With `NCCc1c[nH]c2ccc(C3CCCC3)cc12`, the affinity in experiment [4] corresponds to a Ki of 1.7 nM.
Turning to `CCc1ccc2[nH]cc(CCN)c2c1`, the inhibition constant Ki (as a rule, a measure of affinity in units of concentration, obtained from inhibition or displacement) in experiment [4] came out at 3.7 nM.
Still for that read-out and setting: then `CCCNCCc1c[nH]c2ccc(C(C)(C)C)cc12`, with 6.2 nM; and `CCCN(CCC)CCc1c[nH]c2ccc(C(C)(C)C)cc12`, with 10.8 nM.
Turning to `CNS(=O)(=O)CCc1ccc2[nH]cc(C3CCN(C)CC3)c2c1`, the Ki in experiment [1] was determined as 45 nM; in experiment [3], 3.3 nM; in experiment [4], 2.3 nM. In addition, in experiment [2], the EC50 (commonly the concentration that produces a half-maximal response) stood at 1.6 nM. The same compound registered an Emax in experiment [5] of 100%.
`CNS(=O)(=O)Cc1ccc2[nH]cc(CCN(C)C)c2c1` showed a maximum response (Emax) in experiment [5] of 93%.
The compound `CN(C)CCc1c[nH]c2ccc(C(C)(C)C)cc12` gave a Ki in experiment [4] of 0.44 nM.
The same measure, in the same setting: for `Cc1ccc2[nH]cc(CCN)c2c1` the value was 6.4 nM.
Take `CN[C@@H]1CCc2[nH]c3ccc(C(N)=O)cc3c2C1` [FROVATRIPTAN]: the values for the Ki in experiment [1] and in experiment [4] were 62 nM and […], respectively.
Take `CC(C)c1ccc2[nH]cc(CCN)c2c1`: the Ki in experiment [4] came out at 1.1 nM.
Same read-out and setting: for `CC(C)(C)c1ccc2[nH]cc(CCN)c2c1` the value was 0.6 nM; for `NCCc1c[nH]c2ccc(C3CCCCC3)cc12`, 3.4 nM.
Compound `CN(C)CCc1c[nH]c2ccc(Cn3cncn3)cc12` returned an Emax in experiment [5] of 97%.
